Data reported in ChEMBL document CHEMBL2034977, “Discovery of CX-6258. A Potent, Selective, and Orally Efficacious pan-Pim Kinases Inhibitor” (ACS Med Chem Lett, 2012).

Key:
Assay type in all cases: ADME, organism-based; call rule not given here
[1] = Clearance in iv dosed mouse; details: in vivo
In short: (§1)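 Mouse pharmacokinetics after IV and oral dosing. Vehicle D5W. Clearance, volume of distribution, half-life, AUC over 0−24 h and oral bioavailability were derived. Each value is the average of four animals.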

[2] = Volume of distribution in iv dosed mouse; details: in vivo; in short: as §1
[3] = Half life in iv dosed mouse; details: in vivo; in short: as §1
[4] = AUC (0 to 24 hrs) in po dosed mouse; parameters: time < 24 hr, route oral; details: plasma; in short: as §1
[5] = Oral bioavailability in mouse; details: in vivo; in short: as §1
[6] = organism: Mus musculus; test: Drug metabolism in mouse assessed as formation of 3-((5-(3-(1,4-diazepane-1-carbonyl)phenyl)furan-2-yl)methylene)-5-chloroindolin-2-one; details: in vivo

CN1CCCN(C(=O)c2cccc(-c3ccc(/C=C4/C(=O)Nc5ccc(Cl)cc54)o3)c2)CC1
clearance [1]: 35 mL/min/kg
Vd [2]: 85 L/kg
half-life [3]: 1620 min
AUC(0-t) at 24 h [4]: 1020 ng·h/mL
bioavailability [5]: 23%
Drug metabolism [6]: Active
